KCNQ1 act – potentiators or activators of human KCNQ1 potassium channel. CHO-K1 KCNQ1, thallium flux FluxOR fluorescence; hits give high values. B-score at 10 µM. 310,000 compounds, 0.35% hits;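 active = fluorescence ratio B-score, a plate-corrected score, at least three library SD, with initial intensity B-score within 5 SD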
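Material: CHO-K1 cells stably expressing KCNQ1. Medium: assay buffer for compound exposure, DMSO matched across wells. Reagent: K+/Tl+ depolarizing stimulus. Compound dosing: single-concentration screen. Times: 37 °C overnight plating, 90-min dark dye load, 20-min compound pretreatment. Technique: FluxOR Tl+ flux fluorescence.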
hERG rescue – hERG (human) protection from proarrhythmic block | activation (rescue from dofetilide block), less the hit threshold, % at 10 µM | CHO-hERG, FluxOR thallium flux, dofetilide IC70 present | AID 1511 | 310,000 compounds, 0.51% hits | Q12809;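 active = activation above the mean of controls blocked by dofetilide plus 5 SD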;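 also: thallium influx through hERG after potassium depolarization seen as dye fluorescence rise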
KCNK9 inh – human KCNK9 channel inhibition | Q9NPC2 | HEK293 KCNK9, FluxOR thallium flux fluorescence; hits give low values | B-score at 10 µM | 310,000 compounds, 1.2% hits | AID 488922;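 active = ratio B-score over 3 SD below the library mean, with starting fluorescence within 5 SD of its mean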;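 also: negative B-score means less thallium flux so channel inhibition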
Target sequence (Q9NPC2 whole entry, looked up): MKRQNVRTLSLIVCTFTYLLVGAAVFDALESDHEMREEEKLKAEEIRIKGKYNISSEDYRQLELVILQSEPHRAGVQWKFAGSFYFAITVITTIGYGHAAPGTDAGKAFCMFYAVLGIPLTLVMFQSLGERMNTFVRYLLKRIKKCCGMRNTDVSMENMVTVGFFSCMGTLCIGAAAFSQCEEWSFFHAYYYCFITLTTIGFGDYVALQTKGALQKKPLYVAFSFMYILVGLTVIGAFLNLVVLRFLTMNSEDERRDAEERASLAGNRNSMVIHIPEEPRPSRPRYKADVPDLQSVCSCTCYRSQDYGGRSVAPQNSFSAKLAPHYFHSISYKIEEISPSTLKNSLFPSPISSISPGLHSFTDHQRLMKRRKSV
Kir21 inh – Kir2.1 (mouse) channel inhibition. B-score at 10 µM. 310,000 compounds, 0.85% hits. HEK293-Kir2.1, FluxOR thallium flux fluorescence; hits give low values;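 active = fluorescence ratio B-score at or below minus 3 SD of library scores, with starting-brightness B-score within 2 SD, cut at about -4.2 in these data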;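 also: channel flux triggered by added potassium and thallium sulfate stimulus; B-score of peak minus minimum fluorescence over baseline after thallium stimulus; more negative B-score means stronger Kir2.1 block with less thallium influx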
KCNQ1 block – inhibitors of human KCNQ1 potassium channel | B-score at 10 µM | 310,000 compounds, 1.3% hits | CHO-K1 KCNQ1, FluxOR thallium flux fluorescence; hits give high values;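 active = compounds whose thallium flux B-score, printed positive for inhibition, exceeds three library SD while starting fluorescence stays within three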;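 also: channel opened by potassium depolarization with thallium stimulus after 20 min compound exposure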
KCNK3 block – human KCNK3 channel inhibition, primary screen; O14649; CHO-KCNK3 thallium flux, FluxOR fluorescence; hits give low values; B-score at 10 µM; 340,000 compounds, 0.84% hits;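 active = B-score under library mean minus 4 SD, starting fluorescence ratio at most library mean plus 5 SD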;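 also: more negative B-score means stronger inhibition of thallium flux through KCNK3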
Target sequence (O14649 whole entry, looked up): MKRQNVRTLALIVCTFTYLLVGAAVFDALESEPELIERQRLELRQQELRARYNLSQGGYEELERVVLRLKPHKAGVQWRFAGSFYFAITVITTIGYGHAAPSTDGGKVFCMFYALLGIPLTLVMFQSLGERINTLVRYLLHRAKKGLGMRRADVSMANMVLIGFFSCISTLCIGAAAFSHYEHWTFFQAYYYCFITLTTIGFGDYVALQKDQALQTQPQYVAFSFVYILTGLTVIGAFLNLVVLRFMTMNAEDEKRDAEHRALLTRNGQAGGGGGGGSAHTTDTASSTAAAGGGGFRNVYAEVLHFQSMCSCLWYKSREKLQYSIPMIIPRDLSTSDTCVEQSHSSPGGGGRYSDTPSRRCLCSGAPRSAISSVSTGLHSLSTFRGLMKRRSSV
KCNQ1 inh valid – reconfirmed blocker of the human KCNQ1 potassium channel | AID 588353 | 1,600 compounds, 93% hits | inhibition, % at 10 µM | KCNQ1 cell line, FluxOR thallium flux fluorescence | shares compounds with KCNQ1 block;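 active = primary screen active, with duplicate mean exceeding buffer control mean plus 3 SD of buffer wells, cut at about 28% in these data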;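 also: 0% = buffer control ratio and 100% = XE991 inhibitor control ratio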
CHO Tl flux – counter-screen for KCNQ1 inhibitors: effect in parental CHO cells | fluorescence ratio (Tl flux) at 10 µM | shares compounds with KCNQ1 block | 1,600 compounds, 21% hits | parental CHO-K1, FluxOR thallium flux fluorescence ratio; hits give low values; zero means no signal rise above baseline;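 active = mean of duplicate thallium-flux fluorescence ratios in parental host cells more than 5 SD below the buffer control mean, cut at about 0.38 in these data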;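 also: ratio is peak minus minimum fluorescence divided by baseline fluorescence; actives read low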
KCNQ1 ephys val – human KCNQ1 inhibition validated by electrophysiology; 490 compounds, 20% hits; calls only at 10 µM; KCNQ1-CHO cells, automated patch clamp current; shares compounds with KCNQ1 block;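 active = KCNQ1 current drop exceeding 3 SD of negative control wells, seen in both duplicate runs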;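 also: steady state current during a 2 s step from -80 to +40 mV; negative values mean current inhibition and positive values mean potentiation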
KCNQ2 inh – rat KCNQ2 inhibition in KCNQ1 inhibitor specificity screen. shares compounds with KCNQ1 block. KCNQ2 cells, FluxOR thallium flux fluorescence. inhibition, % at 10 µM. 1,600 compounds, 71% hits. AID 651746;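 active = mean percent inhibition of the KCNQ2 thallium signal more than 5 SD above the buffer-only control wells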;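 also: KCNQ2 expressed in CHO cells; 0% = buffer control wells and 100% = XE-991 inhibitor control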
KCNQ1 KCNE1 spec – human KCNQ1/KCNE1 inhibition in KCNQ1 specificity screen; AID 652147; inhibition, % at 10 µM; KCNQ1/KCNE1 cells, FluxOR thallium flux fluorescence; shares compounds with KCNQ1 block; 1,600 compounds, 77% hits;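 active = mean percent inhibition of duplicate wells above the buffer-only control mean plus 3 SD of those controls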;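 also: 0% = buffer only wells and 100% = XE-991 inhibitor control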
KCNK9 inh conf – human KCNK9 inhibitor confirmation | HEK293 KCNK9 cells, FluxOR thallium flux fluorescence | AID 492992 | inhibition, % at 10 µM | shares compounds with KCNK9 inh | 4,900 compounds, 43% hits;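 active = thallium signal inhibited by more than 5 SD of the compound-free buffer control wells, on both duplicate plates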;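 also: 0% = assay buffer control wells without compound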
Kir21 sel – selectivity of KCNK9 modulators against mouse Kir2.1. AID 492993. inhibition, % at 10 µM. shares compounds with KCNK9 inh. Kir2.1 cells, FluxOR thallium flux fluorescence. 4,900 compounds, 4% hits;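 active = thallium signal drop more than 5 SD beyond the mean of the no-compound control wells, seen in both duplicate plates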;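 also: signal is fluorescence rise after thallium addition divided by baseline fluorescence; plate controls were assay buffer only for no effect and full block by chlorpromazine control for full effect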
HEK293 Tl ctr – second counter-screen for KCNK9 modulators: effect in non-induced cells; shares compounds with KCNK9 inh; non-induced KCNK9-HEK293, FluxOR thallium flux; inhibition, % at 10 µM; 4,900 compounds, 40% hits;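 active = thallium signal drop beyond 5 SD of the untreated control mean, on both duplicate plates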;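 also: plate controls were buffer only IC0 wells for no effect and SID17386958 at its maximal inhibitory level for full effect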
KCNK3 inh conf – human KCNK3 channel inhibition, confirmation assay; shares compounds with KCNK3 block; CHO-KCNK3 thallium flux, FluxOR fluorescence; 0% buffer, 100% carvedilol maximal block; ratio percent of control, % at 10 µM; 2,400 compounds, 99% hits;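 active = ratio percent of control, averaged over triplicates, above buffer control mean plus 5 SD, cut at about 64% in these data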;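 also: ratio is the fluorescence rise from min to max over baseline after thallium stimulus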
KCNK3 noninduced – KCNK3 inhibitor counter-screen hit in non-induced cells | shares compounds with KCNK3 block | non-induced KCNK3 parental cells, FluxOR thallium flux; hits give low values | thallium flux ratio (lower = more inhibition) at 10 µM | 2,400 compounds, 40% hits | AID 651747;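 active = thallium flux ratio, averaged over three wells, more than 5 SD below the buffer control mean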;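 also: host cells are CHO cells without KCNK3 induction; ratio is peak minus trough fluorescence over baseline then normalized to buffer controls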
An asterisk follows results filed as active; i = inactive; / = not tested or not shown; + = active, no number. Hits are enriched below; roughly 3.7% of the tested compounds scored in any of these assays.

SMILES | KCNQ1 act | hERG rescue | KCNK9 inh | Kir21 inh | KCNQ1 block | KCNK3 block | KCNK9 inh conf | Kir21 sel | HEK293 Tl ctr | others
O=C(O)c1cccc(CN2C(=O)S/C(=C/c3cccc([N+](=O)[O-])c3)C2=O)c1 | i | -16 | i | 0.1 | i | i | i | i | i
Cc1ccc(S(=O)(=O)/N=C(\c2ccccc2)N(C)S(=O)(=O)c2ccc(C)cc2)cc1 | i | -8 | i | 0.46 | i | i | / | / | /
S=C(Nc1cccc(Br)c1)c1ccccc1 | i | -16 | i | 1.2 | i | i | / | / | /
C/C(=N\NC(=S)NCCc1ccccc1)c1cccs1 | i | 4 | i | -0.52 | i | i | i | i | i
OCCN1CCN(CC#CCn2c3ccccc3c3ccccc32)CC1 | i | -7 | i | -4.1 | i | i | / | / | /
O=C(CS(=O)(=O)c1ccccc1)Nc1ncc([N+](=O)[O-])s1 | i | -9 | i | 0.07 | i | i | / | / | /
CCC(NC(=O)c1cccc(Cn2cc([N+](=O)[O-])cn2)c1)c1ccc(C(C)C)cc1 (stereo unspecified) | i | -9 | -14* | -2.1 | i | i | 62%* | i | 42%*
CC(C)Nc1nc(NC(C)C)nc(SCCOC(=O)Nc2ccc(Cl)cc2Cl)n1 | i | -9 | i | -0.18 | i | i | i | i | i
CNC(=S)NCc1ccc2[nH]c3c(c2c1)CCCC3 | i | -25 | i | -0.13 | i | i | / | / | /
O=C(CN1CCN(c2ccccc2Cl)CC1)NC1CCCc2ccccc21 (stereo unspecified) | i | -10 | i | 0.3 | i | i | i | i | i
CC(C)c1ccc2c(c1)C1(NN=C(c3ccccc3)S1)C(=O)N2 (stereo unspecified) | i | -22 | i | 0.95 | 18* | -12* | / | / | / | KCNQ1 inh valid=68*;CHO Tl flux=0.35*;KCNQ2 inh=78%*;KCNQ1 KCNE1 spec=42%*;KCNK3 inh conf=138*;KCNK3 noninduced=0.095*
Cc1onc(-c2ccc(Cl)cc2)c1-c1ccnc(SCC(=O)Nc2cc(Cl)cc(Cl)c2)n1 | i | -6 | -16* | -0.48 | 9* | -13* | i | i | 44%* | KCNK3 inh conf=101*;KCNK3 noninduced=0.15*
O=C(CCN1c2ccccc2Sc2ccccc21)Oc1ccccc1 | i | -10 | i | -1.5 | i | i | / | / | /
COc1cc(OC)c(OC)cc1CN1CCN(c2ccc(F)cc2)CC1 | i | -9 | i | -0.42 | i | i | i | i | i
O=C(/C=C/c1ccncc1)c1cc(Cl)ccc1O | i | -10 | i | 0.27 | i | i | / | / | /
O=C1c2[nH]nc(-c3ccccc3O)c2C(c2ccccc2F)N1Cc1ccco1 (stereo unspecified) | i | -16 | -15* | -1.2 | 9* | -9.1* | 73%* | i | 33%* | KCNQ1 inh valid=126*;CHO Tl flux=0.41;KCNQ2 inh=78%*;KCNQ1 KCNE1 spec=116%*
Cc1ccccc1N1CCN(Cc2ccc(Br)o2)CC1 | i | -8 | i | -0.46 | i | i | / | / | /
c1ccc(-c2cc(-c3nc4ccccc4[nH]3)c3ccccc3n2)cc1 | i | -38 | -7.6* | -0.14 | 8* | -10* | / | / | / | KCNQ1 inh valid=149*;CHO Tl flux=0.25*;KCNQ2 inh=122%*;KCNQ1 KCNE1 spec=+;KCNK3 inh conf=143*;KCNK3 noninduced=0.13*
O=C(CCCC(=O)c1ccccc1)NCc1ccccc1 | i | -4 | i | 0.82 | i | i | / | / | /
CCOC(=O)c1ccc(NC(=O)COc2ccc(CNCCO)cc2OCC)cc1 | i | -7 | i | 1.5 | i | i | / | / | /
COCc1ccc(C(=O)N2CCCC(C(=O)c3ccc(SC)cc3)C2)o1 (stereo unspecified) | i | -11 | i | -0.42 | i | i | i | i | i
Cc1nc(C)c(-c2ccc(SCc3ccc(Cl)cc3)nn2)s1 | i | -9 | i | 0.02 | i | i | i | i | i
CC1CCN(c2ccc(NC(=S)NC(=O)c3ccco3)cc2)CC1 | i | -2 | i | 0.01 | i | i | / | / | /
O=C(NCc1ccccc1)C1=C[C@H](C2CCCCC2)C[C@H](OCc2ccc(CO)cc2)O1 | i | -7 | i | 0.04 | i | i | i | i | i
C/C(=N\NC(=O)COc1cc(C)cc(C)c1)c1cccc(NC(=O)C2CCC2)c1 | i | -12 | i | 0.06 | i | i | / | / | /
CC(C)(C)c1cc(C(=O)NCc2cc(F)cc3c2OCOC3)n(Cc2ccccc2)n1 | i | -11 | -7.9* | -0.15 | 9* | -12* | / | / | / | KCNQ1 inh valid=134*;CHO Tl flux=0.37*;KCNQ2 inh=101%*;KCNQ1 KCNE1 spec=198%*;KCNK3 inh conf=135*;KCNK3 noninduced=0.13*
CN(CCOc1ccccc1)CC(=O)Nc1ccc([N+](=O)[O-])cc1Cl | i | -10 | i | -0.38 | i | i | / | / | /
CC(C)(C)CC(=O)Nc1ccccc1N1CCN(c2ccccc2)CC1 | i | -8 | i | 1.4 | i | i | / | / | /
CCCC(C)c1nnc(NC(=O)CCS(=O)(=O)c2ccccc2)s1 (stereo unspecified) | i | -5 | i | 0.09 | i | i | i | i | i
